Reference: ChEMBL document CHEMBL1153560, “In vitro activities of doripenem and six comparator drugs against 423 aerobic and anaerobic bacterial isolates from infected diabetic foot wounds” (2008)
≈ marks a conversion by molar mass, not a printed value.

Experiments:
Assay type in all cases: functional
[1] = test system: Anaerocolumna aminovalerica; assay: Antibacterial activity against Clostridium aminovalericum isolated from patient with diabetic foot infection after 44 to 48 hrs by agar dilution method
Outline: (§1)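 CLSI M11-A7 agar dilution: serial twofold drug dilutions made on the test day and added to molten agar. Spots of 10^5 CFU were applied by replicator, with drug-free control plates inoculated before and after each set. Incubation was 44 to 48 h at 37°C in an anaerobic chamber. MIC was the lowest concentration giving no growth or a marked change in growth versus controls.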

Clostridium cadaveris [2] = assay: Antibacterial activity against Clostridium cadaveris isolated from patient with diabetic foot infection after 44 to 48 hrs by agar dilution method; outline: as §1
[3] = test system: Enterocloster clostridioformis; assay: Antibacterial activity against Clostridium clostridioforme isolated from patient with diabetic foot infection after 44 to 48 hrs by agar dilution method; outline: as §1
[Clostridium] innocuum = Antibacterial activity against Clostridium innocuum isolated from patient with diabetic foot infection after 44 to 48 hrs by agar dilution method; outline: as §1
Anaerococcus tetradius = assay: Antibacterial activity against Anaerococcus tetradius isolated from patient with diabetic foot infection after 44 to 48 hrs by agar dilution method; outline: as §1
[4] = test system: Peptostreptococcus anaerobius; assay: Antibacterial activity against Peptostreptococcus anaerobius isolated from patient with diabetic foot infection after 44 to 48 hrs by agar dilution method; outline: as §1
Escherichia coli = assay: Antibacterial activity against Escherichia coli isolated from patient with diabetic foot infection assessed as percent resistant isolates after 18 to 24 hrs by broth microdilution method
Outline: (§2)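 Aerobes subcultured on Trypticase soy blood agar, then broth microdilution in cation-adjusted Mueller-Hinton broth. Trays prepared in-house with twofold dilutions and stored at −70°C. Overnight colonies suspended to about 5 × 10^5 CFU/ml final. Read after 18 to 24 h at 37°C. QC strains included S. aureus ATCC 29213 and E. coli ATCC 25922.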

Klebsiella aerogenes [5] = assay: Antibacterial activity against Enterobacter aerogenes isolated from patient with diabetic foot infection assessed as percent resistant isolates after 18 to 24 hrs by broth microdilution method; outline: as §2
[6] = test system: Staphylococcus lugdunensis; assay: Antibacterial activity against Staphylococcus lugdunensis isolated from patient with diabetic foot infection after 18 to 24 hrs by broth microdilution method
Outline: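 Subcultured on Trypticase soy blood agar, then broth microdilution in cation-adjusted Mueller-Hinton broth. Trays were made in-house with serial twofold drug dilutions and stored at −70°C. Inoculum was colonies from overnight growth, final approximately 5 × 10^5 CFU/ml. MIC was read after 18 to 24 h at 37°C. QC strains: S. aureus ATCC 29213 and E. coli ATCC 25922.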

Corynebacterium xerosis = assay: Antibacterial activity against Corynebacterium xerosis isolated from patient with diabetic foot infection assessed as percent resistant isolates after 48 hrs by broth microdilution method
Outline: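 Isolates subcultured on Trypticase soy blood agar. Broth microdilution in cation-adjusted Mueller-Hinton broth with lysed horse blood, using in-house twofold dilution trays stored at −70°C. Inoculum from overnight colonies at about 5 × 10^5 CFU/ml final. Read after 18 to 24 h at 37°C, up to 48 h for some Corynebacterium strains.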

[7] = test system: Staphylococcus haemolyticus; assay: Antibacterial activity against Staphylococcus haemolyticus isolated from patient with diabetic foot infection assessed as percent resistant isolates after 18 to 24 hrs by broth microdilution method
[8] = test system: Staphylococcus lugdunensis; assay: Antibacterial activity against Staphylococcus lugdunensis isolated from patient with diabetic foot infection assessed as percent resistant isolates after 18 to 24 hrs by broth microdilution method; outline: as §2
Bacteroides ovatus = assay: Antibacterial activity against Bacteroides ovatus isolated from patient with diabetic foot infection assessed as percent resistant isolates after 44 to 48 hrs by agar dilution method
Outline: (§3)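 Agar dilution per CLSI M11-A7. Twofold drug dilutions made on the test day and added to molten agar. Replicator-applied inoculum of 10^5 CFU/spot. Drug-free control plates inoculated before and after each drug set. Incubation at 37°C for 44 to 48 h, anaerobic chamber. MIC taken as the lowest concentration giving no growth or a marked change in growth versus controls.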

Phocaeicola vulgatus = assay: Antibacterial activity against Bacteroides vulgatus isolated from patient with diabetic foot infection after 44 to 48 hrs by agar dilution method; outline: as §1
Parabacteroides merdae = assay: Antibacterial activity against Parabacteroides merdae isolated from patient with diabetic foot infection after 44 to 48 hrs by agar dilution method; outline: as §1
[9] = test system: Porphyromonas asaccharolytica; assay: Antibacterial activity against Porphyromonas asaccharolyticus isolated from patient with diabetic foot infection after 44 to 48 hrs by agar dilution method; outline: as §1
Porphyromonas somerae = assay: Antibacterial activity against Porphyromonas somerae isolated from patient with diabetic foot infection assessed as percent resistant isolates after 44 to 48 hrs by agar dilution method; outline: as §3
Prevotella bivia = assay: Antibacterial activity against Prevotella bivia isolated from patient with diabetic foot infection assessed as percent resistant isolates after 44 to 48 hrs by agar dilution method; outline: as §3
Klebsiella aerogenes [10] = assay: Antibacterial activity against Enterobacter aerogenes isolated from patient with diabetic foot infection after 18 to 24 hrs by broth microdilution method
Outline: (§4)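 Isolates were subcultured on Trypticase soy blood agar and tested by broth microdilution in cation-adjusted Mueller-Hinton broth. In-house trays of twofold drug dilutions were stored at −70°C. Overnight colonies gave a final inoculum of about 5 × 10^5 CFU/ml. Plates were read after 18 to 24 h at 37°C.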

Enterobacter cloacae = assay: Antibacterial activity against Enterobacter cloacae isolated from patient with diabetic foot infection after 18 to 24 hrs by broth microdilution method; outline: as §4
Proteus mirabilis = assay: Antibacterial activity against Proteus mirabilis isolated from patient with diabetic foot infection after 18 to 24 hrs by broth microdilution method; outline: as §4
Proteus vulgaris = assay: Antibacterial activity against Proteus vulgaris isolated from patient with diabetic foot infection after 18 to 24 hrs by broth microdilution method; outline: as §4
Corynebacterium striatum = assay: Antibacterial activity against Corynebacterium striatum isolated from patient with diabetic foot infection after 48 hrs by broth microdilution method
Outline: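 Isolates were subcultured on Trypticase soy blood agar. Broth microdilution used cation-adjusted Mueller-Hinton broth with lysed horse blood, in-house trays of twofold drug dilutions stored at −70°C. Colonies from overnight growth gave a final inoculum of about 5 × 10^5 CFU/ml. Trays were read after 18 to 24 h at 37°C, up to 48 h for some strains.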

Clostridium cadaveris [11] = assay: Antibacterial activity against Clostridium cadaveris isolated from patient with diabetic foot infection assessed as percent resistant isolates after 44 to 48 hrs by agar dilution method; outline: as §3
[12] = test system: Enterocloster clostridioformis; assay: Antibacterial activity against Clostridium clostridioforme isolated from patient with diabetic foot infection assessed as percent resistant isolates after 44 to 48 hrs by agar dilution method; outline: as §3
[13] = test system: Clostridium malenominatum; assay: Antibacterial activity against Clostridium malenominatum isolated from patient with diabetic foot infection assessed as percent resistant isolates after 44 to 48 hrs by agar dilution method; outline: as §3
Anaerococcus vaginalis = assay: Antibacterial activity against Anaerococcus vaginalis isolated from patient with diabetic foot infection assessed as percent resistant isolates after 44 to 48 hrs by agar dilution method; outline: as §3

## C[C@@H](O)[C@H]1C(=O)N2C(C(=O)O)=C(SCCNC=N)C[C@H]12 [IMIPENEM ANHYDROUS]
[1]
  MIC50: 0.25 µg/mL (≈ 0.835 µM)
  MIC90: 2 µg/mL (≈ 6.68 µM)
Clostridium cadaveris [2]
  MIC50: 0.25 µg/mL (≈ 0.835 µM)
  MIC90: 2 µg/mL (≈ 6.68 µM)
[3]
  MIC50: 0.25 µg/mL (≈ 0.835 µM)
  MIC90: 2 µg/mL (≈ 6.68 µM)
[Clostridium] innocuum
  MIC50: 0.25 µg/mL (≈ 0.835 µM)
  MIC90: 2 µg/mL (≈ 6.68 µM)
Anaerococcus tetradius
  MIC50: ≤ 0.015 µg/mL
  MIC90: 0.03 µg/mL (≈ 0.1 µM)
[4]
  MIC50: 0.03 µg/mL (≈ 0.1 µM)
  MIC90: 0.06 µg/mL (≈ 0.2 µM)
Escherichia coli
  Activity: 0%
Klebsiella aerogenes [5]
  Activity: 0%
[6]
  MIC50: 0.03 µg/mL (≈ 0.1 µM)
  MIC90: 0.06 µg/mL (≈ 0.2 µM)
Corynebacterium xerosis
  Activity: 0%
[7]
  Activity: 73%
[8]
  Activity: 0%
Bacteroides ovatus
  Activity: 0%
Phocaeicola vulgatus
  MIC50: 0.5 µg/mL (≈ 1.67 µM)
  MIC90: 1 µg/mL (≈ 3.34 µM)
Parabacteroides merdae
  MIC50: 0.5 µg/mL (≈ 1.67 µM)
  MIC90: 1 µg/mL (≈ 3.34 µM)
[9]
  MIC50: < 0.015 µg/mL
  MIC90: ≤ 0.015 µg/mL
Porphyromonas somerae
  Activity: 0%
Prevotella bivia
  Activity: 0%
Klebsiella aerogenes [10]
  MIC50: 1 µg/mL (≈ 3.34 µM)
  MIC90: 2 µg/mL (≈ 6.68 µM)
Enterobacter cloacae
  MIC50: 1 µg/mL (≈ 3.34 µM)
  MIC90: 2 µg/mL (≈ 6.68 µM)
Proteus mirabilis
  MIC50: 0.5 µg/mL (≈ 1.67 µM)
  MIC90: 4 µg/mL (≈ 13.4 µM)
Proteus vulgaris
  MIC50: 0.5 µg/mL (≈ 1.67 µM)
  MIC90: 4 µg/mL (≈ 13.4 µM)
Corynebacterium striatum
  MIC50: 0.03 µg/mL (≈ 0.1 µM)
  MIC90: 0.125 µg/mL (≈ 0.418 µM)
Clostridium cadaveris [11]
  Activity: 0%
[12]
  Activity: 0%
[13]
  Activity: 0%
Anaerococcus vaginalis
  Activity: 0%

## Cc1ncc([N+](=O)[O-])n1CCO [METRONIDAZOLE]
[1]
  MIC50: 0.125 µg/mL (≈ 0.73 µM)
  MIC90: 0.25 µg/mL (≈ 1.46 µM)
Clostridium cadaveris [2]
  MIC50: 0.125 µg/mL (≈ 0.73 µM)
  MIC90: 0.25 µg/mL (≈ 1.46 µM)
[3]
  MIC50: 0.125 µg/mL (≈ 0.73 µM)
  MIC90: 0.25 µg/mL (≈ 1.46 µM)
[Clostridium] innocuum
  MIC50: 0.125 µg/mL (≈ 0.73 µM)
  MIC90: 0.25 µg/mL (≈ 1.46 µM)
Anaerococcus tetradius
  MIC50: 0.5 µg/mL (≈ 2.92 µM)
  MIC90: 1 µg/mL (≈ 5.84 µM)
[4]
  MIC50: 0.25 µg/mL (≈ 1.46 µM)
  MIC90: 1 µg/mL (≈ 5.84 µM)
Bacteroides ovatus
  Activity: 0%
Phocaeicola vulgatus
  MIC50: 0.5 µg/mL (≈ 2.92 µM)
  MIC90: 1 µg/mL (≈ 5.84 µM)
Parabacteroides merdae
  MIC50: 0.5 µg/mL (≈ 2.92 µM)
  MIC90: 1 µg/mL (≈ 5.84 µM)
[9]
  MIC50: 0.05 µg/mL (≈ 0.292 µM)
  MIC90: 0.25 µg/mL (≈ 1.46 µM)
Porphyromonas somerae
  Activity: 0%
Prevotella bivia
  Activity: 0%
Clostridium cadaveris [11]
  Activity: 0%
[12]
  Activity: 0%
[13]
  Activity: 0%
Anaerococcus vaginalis
  Activity: 0%
